Source: PubChem (several laboratories)
FXIa inh 1536 – blocks human coagulation factor XIa protease activity; P03951; purified FXIa, Boc-Glu-Ala-Arg-AMC fluorogenic substrate; inhibition, % at 5 µM; 220,000 tested, 0.14% active;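 active = inhibition of at least 40%; inactive = inhibition below 40%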;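 note: fluorescence of freed AMC excited at 355 nm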
DTT redox prof – compounds producing H2O2 with reducing agent – biochemical, NIH compound library profiling, artefact control for MLSCN library redox annotation, primary screen; activation, % at 10 µM; 200,000 tested, 0.03% active; DTT-dependent redox cycling H2O2, phenol red/HRP absorbance; 100% = 100 µM peroxide control, 0% = buffer;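 active = activation of at least 50% relative to the plate's high and low controls in the primary single-dose screen; inactive = activation below 50%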;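 note: compound incubated with DTT at 0.8 mM final as the reducing agent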
Thrombin inh – blocks human thrombin protease activity; alpha-thrombin, Boc-VPR-AMC fluorogenic substrate cleavage; inhibition, % at 5 µM; 220,000 tested, 0.26% active; AID 1046;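 active = inhibition at or above 40%; inactive = inhibition below 40%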
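Material: Human alpha-thrombin protein | Buffer or medium: pH 7.5 Tris-saline with Tween 20 | Reagent: Boc-VPR-AMC substrate, 15 µM final | Schedule: Reaction at ambient temperature | Detection: AMC fluorescence at 355 nm excitation and 460 nm emission | Evaluation: Percent inhibition scaled between no-compound controls and no-enzyme blanks | Controls: no-compound enzyme wells and no-enzyme blanks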
hK5 inh – blocks human kallikrein 5 protease activity; recombinant hK5, fluorogenic AMC substrate cleavage; inhibition, % at 5 µM; 210,000 tested, 0.59% active;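 active = inhibition of 40% or more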
Target sequence (Q9Y337 67-293 limits assumed): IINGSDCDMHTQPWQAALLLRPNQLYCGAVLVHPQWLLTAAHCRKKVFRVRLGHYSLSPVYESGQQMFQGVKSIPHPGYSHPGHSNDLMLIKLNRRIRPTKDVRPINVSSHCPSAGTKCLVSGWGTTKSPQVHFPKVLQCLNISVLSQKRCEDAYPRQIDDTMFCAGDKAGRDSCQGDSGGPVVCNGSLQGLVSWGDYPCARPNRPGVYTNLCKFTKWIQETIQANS
S1P3 antag-1 – S1P3 (human) receptor antagonism; CHO S1P3 NFAT-BLA reporter, FRET fluorescence, antagonist mode; inhibition, % at 4.98 µM; 170,000 tested, 0.27% active; AID 485;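 active = inhibition above the plate cutoff, the mean inhibition of test wells on that plate plus 3 SD, cut at about 28% in these data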;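 note: cells challenged with S1P at its EC80 of 0.8 µM; blue over green emission ratio from cleaved BLA substrate after 4 h stimulation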
FXIIa inh – blocks human coagulation factor XIIa protease activity | inhibition, % at 5 µM | 220,000 tested, 0.3% active | P00748 | purified FXIIa, Boc-QGR-AMC fluorogenic substrate, 2 h; in the data active = inhibition above about 40%
S1P3 antag-2 – confirmation of human S1P3 receptor antagonists | shares compounds with S1P3 antag-1 | CHO S1P3 NFAT-BLA reporter, FRET, antagonist mode | inhibition, % at 4.98 µM | 240 tested, 30% active | AID 1429;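 active = inhibition above the hit threshold that was computed for the earlier primary screen, cut at about 30% in these data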
DTT redox conf – confirmation of DTT-dependent redox cycling H2O2 generators; shares compounds with DTT redox prof; 60 tested, 40% active; EC50, µM; phenol red-HRP absorbance;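 active = EC50 under a set limit for hydrogen peroxide production with the reducing agent DTT present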
Large screens that a line does not name were inactive (follow-up assays come after a bar, where shown). Shown are actives, neighbours in structure and some others; about 1.2% of the full set was active somewhere.

C[C@H]1CCC/C=C/C2C[C@H](O)CC2[C@H](O)/C=C/C(=O)O1 (stereo partly specified)	S1P3 antag-1 46 (no result: Thrombin inh) | S1P3 antag-2 inactive
COc1c(C)cc(C(=O)C2CCCN(Cc3ccccn3)C2)cc1C (stereo unspecified)	none
O=C1NC(=O)C(CCc2ccncc2)(Cc2ccc(OCc3ccccc3)cc2)C(=O)N1	none (no result: DTT redox prof)
CC1Oc2cc3c(-c4c(O)cc(O)c5c(O)c6c(cc45)OC(C)C(C)C6=O)c(O)cc(O)c3c(O)c2C(=O)C1C (stereo unspecified)	S1P3 antag-1 43 (no result: DTT redox prof)
O=C(Cn1nc(-c2ccccc2)ccc1=O)N1CCC2(CC1)OCCO2	none
CN(C)C(=O)Oc1ccc2ccccc2c1Cl	none (no result: S1P3 antag-1)
Cc1nc2c(=O)n(C)c(=O)nc-2n(C)n1	DTT redox prof 293 (no result: S1P3 antag-1) | DTT redox conf 2.8
CC1CCCN(CC(=O)N2CCCc3ccccc32)C1 (stereo unspecified)	hK5 inh 87 (no result: S1P3 antag-1)
CCOC(=O)c1ccc(N=Cc2c(O)n(-c3ccc(OC)cc3)c(=S)[nH]c2=O)cc1	none (no result: Thrombin inh)
COc1ccc(N=Cc2c(O)n(-c3ccc(C)cc3)c(=O)[nH]c2=O)cc1	S1P3 antag-1 30 | S1P3 antag-2 inactive
CC1CCCCN1C(=O)c1ccc(N2CC3CC(C2)c2cccc(=O)n2C3)c([N+](=O)[O-])c1 (stereo unspecified)	none
CN(C(=O)Oc1cccc2cccnc12)c1ccccc1	FXIIa inh 44
O=C(O)c1ccc(N=Cc2c(O)n(Cc3ccc(F)cc3)c(=O)[nH]c2=O)cc1	FXIIa inh 41 (no result: DTT redox prof)
CC(NCC#Cc1ccccc1)C(O)c1ccccc1 (stereo unspecified)	none
O=C(NC12CC3CC(CC(C3)C1)C2)OC1CN2CCC1CC2 (stereo unspecified)	none (no result: DTT redox prof)
O=[N+]([O-])c1ccc(N2CCNCC2)c(Cl)c1	none
CN1CCN(c2ncnc3ccc(Br)cc23)CC1	none
CN1CCN(c2ncnc(Cl)c2N)CC1	FXIIa inh 103
CC(=O)N1N=C2C3CCN(CC3)C2C1c1ccc(Br)cc1 (stereo unspecified)	none (no result: DTT redox prof)
CN(C(=O)Oc1ccc(Cl)c2cccnc12)c1ccccc1	none
OC1(c2ccccc2F)CC2CCC(C1)N2CCN1CCOCC1 (stereo unspecified)	hK5 inh 55
CC1CC(C)CN(CC(=O)c2ccc(OC(F)F)cc2)C1 (stereo unspecified)	none
CCn1nc(-c2ccccc2)nc2c(=O)n(C)c(=O)nc1-2	DTT redox prof 140, S1P3 antag-1 103 | DTT redox conf 0.9
COC(=O)[C@@H]1C[C@@]1(C)[C@@H](NP(=O)(c1ccccc1)c1ccccc1)c1ccccc1	none
O=C1NC(=S)N(C2CC2)C(=O)/C1=C/c1ccc2c(c1)CCN2CCCCl	FXIIa inh 43
CC(=O)N1CCC(N2CCCC(C(=O)c3cccc(Cl)c3)C2)CC1 (stereo unspecified)	none
O=C1NC(=O)C(Cc2cccs2)C(=O)N1	hK5 inh 78
CCN1C(=O)/C(=C/c2ccc3c(c2)CCN3CCCCl)C(=O)NC1=S	none
CC[C@]12C=CCN3CCC4(c5cc(Br)c(OC)cc5N(C)C4[C@@](O)(C(=O)OC)[C@@H]1OC(C)=O)C32 (stereo partly specified)	hK5 inh 43
OCC#CC[N+]1(CC#Cc2ccccc2)CCOCC1	hK5 inh 78
Clc1ccc2c(N3CCNCC3)ccnc2c1	hK5 inh 41
O=C1NC(=O)N(Cc2ccccc2Cl)C(=O)/C1=C/c1cccs1	hK5 inh 50
CNC(=O)Oc1cccc2ccccc12	hK5 inh 42 (no result: DTT redox prof)
CC12CN3CCN(C1)CC(C)(C3)C2=NN	none (no result: DTT redox prof)
O=C1C(=O)c2ccccc2-c2ccccc21	DTT redox prof 284 (no result: S1P3 antag-1, FXIIa inh) | DTT redox conf 0.71
Cc1c(NP(=O)(C(C)(C)C)C(C)(C)C)c(=O)n(-c2ccccc2)n1C	none (no result: Thrombin inh)
CCC(=O)c1c(O)n(C2CCCCCC2)c(=O)[nH]c1=O	hK5 inh 46
COc1ccc(Cc2nccc3cc(OC)c(OC)cc23)cc1OC	S1P3 antag-1 29 | S1P3 antag-2 inactive
